In ChEMBL document CHEMBL2346664, “Synthesis, characterization and in vitro anticancer evaluation of novel 1,2,4-triazolin-3-one derivatives” (2013):

Tests used:
Type in all cases: functional
UACC-257 = assay: Growth inhibition of human UACC257 cells assessed as cell growth at 10 '-7 M after 48 hrs by sulforhodamine B assay; conditions: UACC-257, 48 h, read-out: Activity
OVCAR-4 [1] = assay: Growth inhibition of human OVCAR4 cells assessed as cell growth at 10 '-7 M after 48 hrs by sulforhodamine B assay; conditions: OVCAR-4, 48 h, read-out: Activity
NCI-H522 = assay: Growth inhibition of human NCI-H522 cells assessed as cell growth at 10 '-4 M after 48 hrs by sulforhodamine B assay; conditions: NCI-H522, 48 h, read-out: Activity
SN12C = assay: Growth inhibition of human SN12C cells assessed as cell growth at 10 '-7 M after 48 hrs by sulforhodamine B assay; conditions: read-out: Activity
COLO 205 = assay: Growth inhibition of human COLO205 cells assessed as cell growth at 10 '-7 M after 48 hrs by sulforhodamine B assay; conditions: COLO 205, 48 h, read-out: Activity
[2] = Growth inhibition of human EKVX cells assessed as cell growth at 10 '-8 M after 48 hrs by sulforhodamine B assay; conditions: read-out: Activity
RPMI-8226 = assay: Growth inhibition of human RPMI8226 cells after 48 hrs by sulforhodamine B assay; conditions: RPMI-8226, 48 h
MCF7 = assay: Growth inhibition of human MCF7 cells assessed as cell growth at 10 '-6 M after 48 hrs by sulforhodamine B assay; conditions: MCF7, 48 h, read-out: Activity
KM12 = assay: Growth inhibition of human KM12 cells after 48 hrs by sulforhodamine B assay; conditions: KM12, 48 h
Outline: (§1)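 NCI 60-cell-line five-dose screen. Cells were plated at 5,000–40,000/well by doubling time and grown 24 h at 37 °C, 5% CO2. Time-zero plates were TCA-fixed. Drug from DMSO stock was tested at 0.01, 0.1, 1, 10 and 100 µM final for 48 h continuous exposure. Read-out was SRB at 515 nm. GI50 is the concentration giving 50% reduction in net protein increase versus untreated control.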

M14 = assay: Growth inhibition of human M14 cells assessed as cell growth at 10 '-6 M after 48 hrs by sulforhodamine B assay; conditions: M14, 48 h, read-out: Activity
OVCAR-5 = assay: Growth inhibition of human OVCAR5 cells assessed as cell growth at 10 '-5 M after 48 hrs by sulforhodamine B assay; conditions: OVCAR-5, 48 h, read-out: Activity
CAKI-1 = assay: Growth inhibition of human CAKI-1 cells assessed as growth inhibition at 10 uM after 48 hrs by sulforhodamine B assay; conditions: CAKI-1, 48 h, read-out: GI
Outline: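 Percent growth inhibition from the single 10^-5 M NCI-60 screen, reported as 100 minus growth percent. Growth percent was measured after 48 h drug exposure at 37 °C, 5% CO2, using TCA fixation, SRB staining and absorbance at 515 nm, against untreated controls and time-zero plates.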

SW-620 = assay: Growth inhibition of human SW620 cells assessed as cell growth at 10 '-8 M after 48 hrs by sulforhodamine B assay; conditions: SW-620, 48 h, read-out: Activity
T47D = assay: Growth inhibition of human T47D cells after 48 hrs by sulforhodamine B assay
MDA-MB-435 = assay: Growth inhibition of human MDA-MB-435 cells after 48 hrs by sulforhodamine B assay; conditions: MDA-MB-435, 48 h; outline: as §1
HOP-62 = assay: Growth inhibition of human HOP62 cells assessed as cell growth at 10 '-5 M after 48 hrs by sulforhodamine B assay; conditions: HOP-62, 48 h, read-out: Activity
PC-3 = assay: Growth inhibition of human PC3 cells assessed as cell growth at 10 '-4 M after 48 hrs by sulforhodamine B assay; conditions: PC-3, 48 h, read-out: Activity
[3] = Growth inhibition of human Hs 578T cells assessed as growth inhibition at 10 uM after 48 hrs by sulforhodamine B assay; conditions: read-out: GI
HL-60(TB) = assay: Growth inhibition of human HL-60(TB) cells assessed as cell growth at 10 '-5 M after 48 hrs by sulforhodamine B assay; conditions: HL-60, 48 h, read-out: Activity
Outline: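 Five-dose NCI protocol with final concentrations of 0.01–100 µM and drug diluted from a DMSO stock (400× the top concentration) in medium with gentamicin. Cells were pre-incubated 24 h, then exposed 48 h at 37 °C. Suspension cells were fixed with 16% final TCA, SRB-stained and read at 515 nm. Percentage growth at each level was [(Ti−Tz)/(C−Tz)]×100, or [(Ti−Tz)/Tz]×100 when Ti < Tz.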

SK-MEL-2 = assay: Growth inhibition of human SK-MEL-2 cells assessed as cell growth at 10 '-4 M after 48 hrs by sulforhodamine B assay; conditions: SK-MEL-2, 48 h, read-out: Activity
HT-29 = assay: Growth inhibition of human HT-29 cells assessed as cell growth at 10 '-7 M after 48 hrs by sulforhodamine B assay; conditions: HT-29, 48 h, read-out: Activity
MDA-MB-231 = assay: Growth inhibition of human MDA-MB-231 cells assessed as growth inhibition at 10 uM after 48 hrs by sulforhodamine B assay; conditions: MDA-MB-231, 48 h, read-out: GI
SK-MEL-28 = assay: Growth inhibition of human SK-MEL-28 cells assessed as growth inhibition at 10 uM after 48 hrs by sulforhodamine B assay; conditions: SK-MEL-28, 48 h, read-out: GI
[4] = Growth inhibition of human HCC2998 cells assessed as cell growth at 10 '-4 M after 48 hrs by sulforhodamine B assay; conditions: HCC 2998, 48 h, read-out: Activity
SF-268 = assay: Growth inhibition of human SF268 cells assessed as cell growth at 10 '-6 M after 48 hrs by sulforhodamine B assay; conditions: SF-268, 48 h, read-out: Activity
OVCAR-4 [5] = assay: Growth inhibition of human OVCAR4 cells assessed as cell growth at 10 '-6 M after 48 hrs by sulforhodamine B assay; conditions: OVCAR-4, 48 h, read-out: Activity
OVCAR-4 [6] = assay: Growth inhibition of human OVCAR4 cells assessed as cell growth at 10 '-5 M after 48 hrs by sulforhodamine B assay; conditions: OVCAR-4, 48 h, read-out: Activity
[7] = Growth inhibition of human EKVX cells after 48 hrs by sulforhodamine B assay; outline: as §1
OVCAR-4 [8] = assay: Growth inhibition of human OVCAR4 cells assessed as growth inhibition at 10 uM after 48 hrs by sulforhodamine B assay; conditions: OVCAR-4, 48 h, read-out: GI
[9] = Growth inhibition of human HCC2998 cells assessed as cell growth at 10 '-5 M after 48 hrs by sulforhodamine B assay; conditions: HCC 2998, 48 h, read-out: Activity
[10] = read-out: LD50 (the source's name)

SMILES: Cc1cc(=O)oc2cc(OCCn3c(C)nn(-c4ccc(Cl)cc4)c3=O)ccc12
- growth at 0.1 µM (UACC-257): 101%
- growth at 0.1 µM (OVCAR-4 [1]): 90%
- growth at 100 µM (NCI-H522): -22%
- growth at 0.1 µM (SN12C): 90%
- growth at 0.1 µM (COLO 205): 102%
- growth at 0.01 µM [2]: 96%
- GI50 (RPMI-8226): 1.1 µM
- TGI (RPMI-8226): > 1 µM
- CC50 (RPMI-8226; [10]): > 1 µM
- growth at 1 µM (MCF7): 77%
- GI50 (KM12): 1.66 µM
- TGI (KM12): > 1 µM
- CC50 (KM12; [10]): > 1 µM
- growth at 1 µM (M14): 67%
- growth at 10 µM (OVCAR-5): 53%
- inhibition of growth at 10 µM (CAKI-1): 80.5%
- growth at 0.01 µM (SW-620): 99%
- GI50 (T47D): 7.55 µM
- TGI (T47D): > 1 µM
- CC50 (T47D; [10]): > 1 µM
- GI50 (MDA-MB-435): 2.69 µM
- TGI (MDA-MB-435): 8.37 µM
- CC50 (MDA-MB-435; [10]): > 1 µM
- growth at 10 µM (HOP-62): 8%
- growth at 100 µM (PC-3): 34%
- inhibition of growth at 10 µM [3]: 65.2%
- growth at 10 µM (HL-60(TB)): -1%
- growth at 100 µM (SK-MEL-2): 14%
- growth at 0.1 µM (HT-29): 106%
- inhibition of growth at 10 µM (MDA-MB-231): 52.5%
- inhibition of growth at 10 µM (SK-MEL-28): 59.2%
- growth at 100 µM [4]: 17%
- growth at 1 µM (SF-268): 87%
- growth at 1 µM (OVCAR-4 [5]): 88%
- growth at 10 µM (OVCAR-4 [6]): -1%
- GI50 [7]: 1 µM
- TGI [7]: > 1 µM
- CC50 [7, 10]: > 1 µM
- inhibition of growth at 10 µM (OVCAR-4 [8]): 32.9%
- growth at 10 µM [9]: 29%
